Laboratory results as given in ChEMBL document CHEMBL4689842, “EUbOPEN Chemogenomics Library wave 1” (2021).

Tested on: Fibroblast
Assay: Multiplex assay against human fibroblast
Assay type: toxicity, cell-based
Summary of the method: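 Four dyes were applied at seeding to live cells: Hoechst33342, BioTracker Green Microtubule Cytoskeleton Dye, MitoTracker Red and Annexin V Alexa Fluor 680. Imaging after compound addition used a CQ1 microscope at 37°C and 5% CO2. CellPathfinder machine-learning gating then sorted cells into Hoechst high-intensity objects or normal cells, normal cells into healthy, pyknosed or fragmented nuclei, and pyknosed cells into mitotic or apoptotic, with tubulin, mitochondrial-mass and membrane-permeability phenotypes given as per cents of healthy-nucleus cells.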

[1] = 12 h, 1 µM, compound concentration 1 uM, replicate 1
[2] = 12 h, 1 µM, compound concentration 1 uM, replicate 2
[3] = 12 h, 10 µM, compound concentration 10 uM, replicate 1
[4] = 12 h, 10 µM, compound concentration 10 uM, replicate 2
[5] = 24 h, 1 µM, compound concentration 1 uM, replicate 1
[6] = 24 h, 1 µM, compound concentration 1 uM, replicate 2
[7] = 24 h, 10 µM, compound concentration 10 uM, replicate 1
[8] = 24 h, 10 µM, compound concentration 10 uM, replicate 2
[9] = 48 h, 1 µM, compound concentration 1 uM, replicate 1
[10] = 48 h, 1 µM, compound concentration 1 uM, replicate 2
[11] = 48 h, 10 µM, compound concentration 10 uM, replicate 1
[12] = 48 h, 10 µM, compound concentration 10 uM, replicate 2

CCOc1cc(C(=O)N2CCC(N3CCN(C)CC3)CC2)ccc1Nc1ncc2c(n1)N(C1CCCC1)c1ccccc1C(=O)N2C
Population Apoptotic (%) [1]: 57%
Population Fragmented Nuclei (%) [1]: 27%
Population Healthy Nuclei (%) [1]: 42%
Population Hoechst High Intensity Objects (%) [1]: 13%
Population Membrane Permeable-Phenotype (%) [1]: 19%
Population Mitochondria Different-Phenotype (%) [1]: 27%
Population Mitotic Cells (%) [1]: 42%
Population Normal (%) [1]: 86%
Population Pyknosed Nuclei (%) [1]: 30%
Population Tubulin-Different-Phenotype (%) [1]: 60%
Total Cell Count [1]: 200
Population Apoptotic (%) [2]: 75%
Population Fragmented Nuclei (%) [2]: 6%
Population Healthy Nuclei (%) [2]: 80%
Population Hoechst High Intensity Objects (%) [2]: 10%
Population Membrane Permeable-Phenotype (%) [2]: 4%
Population Mitochondria Different-Phenotype (%) [2]: 76%
Population Mitotic Cells (%) [2]: 25%
Population Normal (%) [2]: 89%
Population Pyknosed Nuclei (%) [2]: 12%
Population Tubulin-Different-Phenotype (%) [2]: 48%
Total Cell Count [2]: 67
Population Apoptotic (%) [3]: 58%
Population Fragmented Nuclei (%) [3]: 30%
Population Healthy Nuclei (%) [3]: 44%
Population Hoechst High Intensity Objects (%) [3]: 19%
Population Membrane Permeable-Phenotype (%) [3]: 20%
Population Mitochondria Different-Phenotype (%) [3]: 56%
Population Mitotic Cells (%) [3]: 41%
Population Normal (%) [3]: 80%
Population Pyknosed Nuclei (%) [3]: 25%
Population Tubulin-Different-Phenotype (%) [3]: 86%
Total Cell Count [3]: 84
Population Apoptotic (%) [4]: 92%
Population Fragmented Nuclei (%) [4]: 21%
Population Healthy Nuclei (%) [4]: 50%
Population Hoechst High Intensity Objects (%) [4]: 6%
Population Membrane Permeable-Phenotype (%) [4]: 93%
Population Mitochondria Different-Phenotype (%) [4]: 97%
Population Mitotic Cells (%) [4]: 7%
Population Normal (%) [4]: 93%
Population Pyknosed Nuclei (%) [4]: 27%
Population Tubulin-Different-Phenotype (%) [4]: 100%
Total Cell Count [4]: 69
Population Apoptotic (%) [5]: 62%
Population Fragmented Nuclei (%) [5]: 29%
Population Healthy Nuclei (%) [5]: 49%
Population Hoechst High Intensity Objects (%) [5]: 11%
Population Membrane Permeable-Phenotype (%) [5]: 12%
Population Mitochondria Different-Phenotype (%) [5]: 17%
Population Mitotic Cells (%) [5]: 37%
Population Normal (%) [5]: 88%
Population Pyknosed Nuclei (%) [5]: 20%
Population Tubulin-Different-Phenotype (%) [5]: 42%
Total Cell Count [5]: 205
Population Apoptotic (%) [6]: 22%
Population Fragmented Nuclei (%) [6]: 16%
Population Healthy Nuclei (%) [6]: 72%
Population Hoechst High Intensity Objects (%) [6]: 5%
Population Membrane Permeable-Phenotype (%) [6]: 5%
Population Mitochondria Different-Phenotype (%) [6]: 65%
Population Mitotic Cells (%) [6]: 77%
Population Normal (%) [6]: 94%
Population Pyknosed Nuclei (%) [6]: 11%
Population Tubulin-Different-Phenotype (%) [6]: 27%
Total Cell Count [6]: 71
Population Apoptotic (%) [7]: 76%
Population Fragmented Nuclei (%) [7]: 41%
Population Healthy Nuclei (%) [7]: 26%
Population Hoechst High Intensity Objects (%) [7]: 28%
Population Membrane Permeable-Phenotype (%) [7]: 21%
Population Mitochondria Different-Phenotype (%) [7]: 85%
Population Mitotic Cells (%) [7]: 23%
Population Normal (%) [7]: 71%
Population Pyknosed Nuclei (%) [7]: 32%
Population Tubulin-Different-Phenotype (%) [7]: 92%
Total Cell Count [7]: 74
Population Apoptotic (%) [8]: 88%
Population Fragmented Nuclei (%) [8]: 10%
Population Healthy Nuclei (%) [8]: 30%
Population Hoechst High Intensity Objects (%) [8]: 11%
Population Membrane Permeable-Phenotype (%) [8]: 100%
Population Mitochondria Different-Phenotype (%) [8]: 96%
Population Mitotic Cells (%) [8]: 11%
Population Normal (%) [8]: 88%
Population Pyknosed Nuclei (%) [8]: 59%
Population Tubulin-Different-Phenotype (%) [8]: 100%
Total Cell Count [8]: 85
Population Apoptotic (%) [9]: 78%
Population Fragmented Nuclei (%) [9]: 37%
Population Healthy Nuclei (%) [9]: 51%
Population Hoechst High Intensity Objects (%) [9]: 15%
Population Membrane Permeable-Phenotype (%) [9]: 13%
Population Mitochondria Different-Phenotype (%) [9]: 8%
Population Mitotic Cells (%) [9]: 21%
Population Normal (%) [9]: 84%
Population Pyknosed Nuclei (%) [9]: 10%
Population Tubulin-Different-Phenotype (%) [9]: 43%
Total Cell Count [9]: 213
Population Apoptotic (%) [10]: 100%
Population Fragmented Nuclei (%) [10]: 29%
Population Healthy Nuclei (%) [10]: 67%
Population Hoechst High Intensity Objects (%) [10]: 18%
Population Membrane Permeable-Phenotype (%) [10]: 14%
Population Mitochondria Different-Phenotype (%) [10]: 20%
Population Mitotic Cells (%) [10]: 0%
Population Normal (%) [10]: 81%
Population Pyknosed Nuclei (%) [10]: 3%
Population Tubulin-Different-Phenotype (%) [10]: 63%
Total Cell Count [10]: 116
Population Apoptotic (%) [11]: 88%
Population Fragmented Nuclei (%) [11]: 35%
Population Healthy Nuclei (%) [11]: 26%
Population Hoechst High Intensity Objects (%) [11]: 25%
Population Membrane Permeable-Phenotype (%) [11]: 33%
Population Mitochondria Different-Phenotype (%) [11]: 41%
Population Mitotic Cells (%) [11]: 11%
Population Normal (%) [11]: 75%
Population Pyknosed Nuclei (%) [11]: 37%
Population Tubulin-Different-Phenotype (%) [11]: 66%
Total Cell Count [11]: 60
Population Apoptotic (%) [12]: 93%
Population Fragmented Nuclei (%) [12]: 34%
Population Healthy Nuclei (%) [12]: 46%
Population Hoechst High Intensity Objects (%) [12]: 32%
Population Membrane Permeable-Phenotype (%) [12]: 5%
Population Mitochondria Different-Phenotype (%) [12]: 78%
Population Mitotic Cells (%) [12]: 6%
Population Normal (%) [12]: 67%
Population Pyknosed Nuclei (%) [12]: 18%
Population Tubulin-Different-Phenotype (%) [12]: 89%
Total Cell Count [12]: 120

CCc1cccc(CC)c1NC(=O)c1nn(C)c2c1CCc1cnc(Nc3ccc(N4CCN(C)CC4)cc3OC)nc1-2
Population Apoptotic (%) [1]: 45%
Population Fragmented Nuclei (%) [1]: 17%
Population Healthy Nuclei (%) [1]: 47%
Population Hoechst High Intensity Objects (%) [1]: 9%
Population Membrane Permeable-Phenotype (%) [1]: 8%
Population Mitochondria Different-Phenotype (%) [1]: 72%
Population Mitotic Cells (%) [1]: 54%
Population Normal (%) [1]: 90%
Population Pyknosed Nuclei (%) [1]: 34%
Population Tubulin-Different-Phenotype (%) [1]: 75%
Total Cell Count [1]: 142
Population Apoptotic (%) [2]: 50%
Population Fragmented Nuclei (%) [2]: 54%
Population Healthy Nuclei (%) [2]: 18%
Population Hoechst High Intensity Objects (%) [2]: 25%
Population Membrane Permeable-Phenotype (%) [2]: 0%
Population Mitochondria Different-Phenotype (%) [2]: 75%
Population Mitotic Cells (%) [2]: 50%
Population Normal (%) [2]: 74%
Population Pyknosed Nuclei (%) [2]: 27%
Total Cell Count [2]: 59
Population Apoptotic (%) [3]: 71%
Population Fragmented Nuclei (%) [3]: 32%
Population Healthy Nuclei (%) [3]: 46%
Population Hoechst High Intensity Objects (%) [3]: 11%
Population Membrane Permeable-Phenotype (%) [3]: 2%
Population Mitochondria Different-Phenotype (%) [3]: 11%
Population Mitotic Cells (%) [3]: 28%
Population Normal (%) [3]: 88%
Population Pyknosed Nuclei (%) [3]: 20%
Population Tubulin-Different-Phenotype (%) [3]: 18%
Total Cell Count [3]: 213
Population Apoptotic (%) [4]: 20%
Population Fragmented Nuclei (%) [4]: 51%
Population Healthy Nuclei (%) [4]: 40%
Population Hoechst High Intensity Objects (%) [4]: 21%
Population Membrane Permeable-Phenotype (%) [4]: 3%
Population Mitochondria Different-Phenotype (%) [4]: 30%
Population Mitotic Cells (%) [4]: 80%
Population Normal (%) [4]: 78%
Population Pyknosed Nuclei (%) [4]: 7%
Population Tubulin-Different-Phenotype (%) [4]: 23%
Total Cell Count [4]: 82
Population Apoptotic (%) [5]: 80%
Population Fragmented Nuclei (%) [5]: 25%
Population Healthy Nuclei (%) [5]: 29%
Population Hoechst High Intensity Objects (%) [5]: 10%
Population Membrane Permeable-Phenotype (%) [5]: 2%
Population Mitochondria Different-Phenotype (%) [5]: 89%
Population Mitotic Cells (%) [5]: 19%
Population Normal (%) [5]: 89%
Population Pyknosed Nuclei (%) [5]: 44%
Population Tubulin-Different-Phenotype (%) [5]: 78%
Total Cell Count [5]: 140
Population Apoptotic (%) [6]: 100%
Population Fragmented Nuclei (%) [6]: 61%
Population Healthy Nuclei (%) [6]: 11%
Population Hoechst High Intensity Objects (%) [6]: 30%
Population Membrane Permeable-Phenotype (%) [6]: 0%
Population Mitochondria Different-Phenotype (%) [6]: 100%
Population Mitotic Cells (%) [6]: 0%
Population Normal (%) [6]: 69%
Population Pyknosed Nuclei (%) [6]: 27%
Population Tubulin-Different-Phenotype (%) [6]: 100%
Total Cell Count [6]: 63
Population Apoptotic (%) [7]: 72%
Population Fragmented Nuclei (%) [7]: 37%
Population Healthy Nuclei (%) [7]: 46%
Population Hoechst High Intensity Objects (%) [7]: 13%
Population Membrane Permeable-Phenotype (%) [7]: 4%
Population Mitochondria Different-Phenotype (%) [7]: 11%
Population Mitotic Cells (%) [7]: 27%
Population Normal (%) [7]: 86%
Population Pyknosed Nuclei (%) [7]: 16%
Total Cell Count [7]: 262
Population Apoptotic (%) [8]: 66%
Population Fragmented Nuclei (%) [8]: 60%
Population Healthy Nuclei (%) [8]: 35%
Population Hoechst High Intensity Objects (%) [8]: 20%
Population Membrane Permeable-Phenotype (%) [8]: 6%
Population Mitochondria Different-Phenotype (%) [8]: 10%
Population Mitotic Cells (%) [8]: 33%
Population Normal (%) [8]: 80%
Population Pyknosed Nuclei (%) [8]: 3%
Population Tubulin-Different-Phenotype (%) [8]: 16%
Total Cell Count [8]: 105
